≈ marks a conversion by molar mass, not a printed value. Entries after “also recorded” stand apart in the source; their conditions may differ.

We go through seven compounds from paper PMC9798170 (International Journal for Parasitology: Drugs and Drug …, 2022).

Experiment [1] concerns P. falciparum 3D7 strain. The note with it: ref Hidayati et al., 2020; cited from earlier work.
Experiment [2] concerns NADH-cytochrome c (complex I-III activities). The experiment is described as follows: Counter assay NADH-cytochrome c activity, bovine heart mitochondria. Type of experiment: biochemical. The settings on record: read-out: IC50 of the sample against succinate-cytochrome c (complex I-III).
In experiment [3] the test system is succinate-cytochrome c (complex II-III activities). The experiment is described as follows: Counter assay succinate-cytochrome c activity, bovine heart mitochondria. The class given is biochemical. The note with it: read-out: IC50 of the sample against succinate-cytochrome c (complex II-III). The essentials:
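Run as the NADH assay (phosphate buffer pH 7.4, 2 mM KCN) but with 100 µM cytochrome c and 25 µg/mL bovine heart mitochondria. Reaction started with 10 mM succinate, and cytochrome c reduction read at 550 nm, in quadruplicate. Test compound was serially diluted from 100 to 0.003 µM. DMSO was the 0% inhibition control and 5 µM ascochlorin the 100% inhibition control.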

Experiment [4] relates to Plasmodium falciparum 3D7. The experiment is described as follows: In vitro antimalarial assay. The class given is cell-based. The note with it: P. falciparum 3D7, 48 h, microscopic assay; listed as Chloroquine diphosphate. The essentials: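 Test compound stock was 10 mg/mL in DMSO, diluted in RPMI-1640 to final 0.01–100 µg/mL. It was added to culture at ~1% parasitemia and 5% haematocrit in human O+ RBCs with 10% serum, then incubated 48 h at 37 °C. Parasitemia was counted per 1000 RBCs on 10% Giemsa smears. Inhibition was taken relative to the negative control, and IC50 came from a four-parameter logistic fit.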

In experiment [5] the test system is synchronized P. falciparum 3D7 strain. The experiment is described as follows: Impairment of P. falciparum intraerythrocytic stage development. The class given is cell-based, Plasmodium falciparum. The note with it: tested at IC50 concentration. The essentials:
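Parasites were sorbitol-synchronized (5% w/v) and set at 0.3% parasitemia in human O+ RBCs in RPMI-1640 with 10% human serum at 37 °C. Sampling was at 0, 24 and 48 h. Giemsa-stained thin smears were scored for stage by light microscopy at 1000×. Each concentration was run in duplicate on the same plate.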

Experiment [6] concerns Plasmodium falciparum 3D7. The experiment is described as follows: Isobologram analysis, fixed-ratio combinations. Type of experiment: cell-based. The note with it: fixed ratios 4:1, 3:2, 2:3, 1:4; 72 h. The essentials:
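Test compound was combined with atovaquone or chloroquine at fixed ratios 4:1, 3:2, 2:3 and 1:4, with 5:0 and 0:5 for single agents, in serial dilution. Synchronized rings at 0.3% parasitemia were incubated 72 h at 37 °C under 90% N2/5% CO2/5% O2, then read by PfLDH/diaphorase. IC50 was determined per mixture, and FIC = IC50 in mixture / IC50 alone.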

Experiment [7] concerns the target T1, recombinant PfMQO (Plasmodium falciparum, UniProt C6KT09).
T1 sequence (C6KT09 1-521): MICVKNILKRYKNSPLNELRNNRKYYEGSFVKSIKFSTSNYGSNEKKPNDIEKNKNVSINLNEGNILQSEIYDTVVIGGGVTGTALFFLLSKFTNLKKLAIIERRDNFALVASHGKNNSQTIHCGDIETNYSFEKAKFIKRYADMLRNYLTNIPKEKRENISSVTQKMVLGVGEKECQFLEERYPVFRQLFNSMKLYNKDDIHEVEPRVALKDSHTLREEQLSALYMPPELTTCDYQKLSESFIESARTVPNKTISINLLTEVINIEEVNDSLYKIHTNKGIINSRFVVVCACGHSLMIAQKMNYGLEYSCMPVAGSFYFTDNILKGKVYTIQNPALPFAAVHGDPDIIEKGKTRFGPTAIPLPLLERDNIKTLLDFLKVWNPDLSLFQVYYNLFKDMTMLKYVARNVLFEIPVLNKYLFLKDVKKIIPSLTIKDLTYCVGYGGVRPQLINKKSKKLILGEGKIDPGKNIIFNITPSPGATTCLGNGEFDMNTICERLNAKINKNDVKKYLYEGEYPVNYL
The experiment is described as follows: Recombinant PfMQO activity inhibition assay. Type of experiment: biochemical. The note with it: recombinant PfMQO membrane fraction. The method, boiled down:
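PfMQO membrane fraction (3 µg/mL) was used in 50 mM HEPES-KOH pH 7.0 with 1 mM KCN, 25 µM decylubiquinone and 120 µM DCIP. Background was read for 5 min at 600 nm and 37 °C, then malate (400 mM stock) was added and activity recorded for 10 min. DMSO wells served as 0% and no-malate wells as 100%. Runs were in triplicate over test compound 0.001–100 µM, with four-parameter nonlinear fit.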

Experiment [8] relates to P. falciparum. The settings on record: P. falciparum growth; ref Widyawaruyanti et al., 2007; cited from earlier work.

Turning to `CC(C)=CCCC1(C)C=Cc2c(CCC(=O)c3ccc(O)cc3O)ccc(O)c2O1` (stereo not drawn) [1-(2,4-dihydroxyphenyl)-3-(8-hydroxy-2-methyl-2-(4-methyl-3-pentenyl)-2H-1-benzopyran-5-yl]-1-propanone], in experiment [1], the 50% inhibitory concentration (IC50) – broadly, the midpoint of a concentration-inhibition curve – is 1.05 µM.

For `CC(/C=C/[C@@]1(C)[C@H](C)CCC(=O)[C@@H]1C)=C\Cc1c(O)c(Cl)c(C)c(C=O)c1O` [Ascochlorin], the half-inhibitory concentration (IC50) in experiment [2] and in experiment [3] was 0.01 µM each time.

Consider `Cc1c(-c2ccc(-c3ccccc3F)cc2)nc2ccc(F)cc2c1C(=O)O` [Brequinar], for which the IC50 in experiment [3] worked out at 22.9 ± 1.46 µM.

With `CCN(CC)CCCC(C)Nc1ccnc2cc(Cl)ccc12` (stereo not drawn) [Chloroquine], the IC50 in experiment [4] was 0.004 µg/mL (≈ 0.0125 µM). In addition, the “stage development after 24 h of incubation” value in experiment [5] (24 h) is “ring stage was still dominant”. The “stage development after 48 h of incubation” value in experiment [5] (48 h) is given as “accumulation of trophozoite”. Besides, in experiment [6], the “interaction in combination with atovaquone (isobologram)” value is recorded as “antagonistic interactions; also recorded: antagonism”.

With `CC(C)=CCC/C(C)=C/CC/C(C)=C/Cc1c(O)c2ccccc2oc1=O` [Ferulenol], the IC50 worked out at 0.06 ± 0.01 µg/mL in experiment [7], 0.17 µM in experiment [7] (listed as ferulenol), 0.28 ± 0.08 µM in experiment [2] and 0.17 ± 0.01 µM in experiment [3].

Take `C=C(C)[C@H]1Cc2c(ccc3c2O[C@@H]2COc4cc(OC)c(OC)cc4[C@@H]2C3=O)O1` [Rotenone]: the concentration for half-maximal inhibition (IC50) in experiment [2] came to 0.01 µM; in experiment [3], 1.86 ± 0.11 µM.

On to Heteroflavanone C, for which the 50% inhibitory concentration (IC50) in experiment [8] is 0.001 µM.
